Data from article PMC9052103 (RSC Advances, 2020).
Read-outs that look alike come from different tables or passages of the source.

What was measured:
[1] = tested on: S. aureus ATCC 29213; assay: MIC, 96-well microtiter broth dilution; assay type: cell-based; details: Staphylococcus aureus
[2] = tested on: E. faecium ATCC 700221; assay: MIC, 96-well microtiter broth dilution; assay type: cell-based
[3] = tested on: E. coli ATCC 8739; assay: MIC, 96-well microtiter broth dilution; assay type: cell-based; details: Escherichia coli, ATCC8739, read-out: MIC E. coli ATCC 8739
[4] = tested on: human bronchial epithelium cells (16HBE); assay: CCK-8 cytotoxicity assay; assay type: cell-based; details: 48 h, read-out: IC50 16HBE
In short: (§1)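 Cells seeded at 5000 per well and allowed to adhere overnight at 37 °C, then exposed to test compound for 48 h. CCK-8 reagent added for a further 3 h, with absorbance read at 450 nm. Triplicates.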

[5] = tested on: S. aureus ATCC BAA-1720; assay: MIC, 96-well microtiter broth dilution; assay type: cell-based; details: Staphylococcus aureus, ATCCBAA1720|MRSA, read-out: MIC S. aureus ATCC BAA-1720
[6] = tested on: B. subtilis 168; assay: Bacterial morphology study; assay type: cell-based; details: 0.5 μg mL^−1 for 4 h; control group 5–10 μm
[7] = tested on: E. coli ATCC 25922; assay: MIC, 96-well microtiter broth dilution; assay type: cell-based; details: Escherichia coli, ATCC25922, read-out: MIC E. coli ATCC 25922
[8] = target: T1, S. aureus FtsZ (Staphylococcus aureus, UniProt P0A031); assay: Light-scattering assay of FtsZ polymerization; assay type: biochemical
T1 sequence (P0A031 1-390): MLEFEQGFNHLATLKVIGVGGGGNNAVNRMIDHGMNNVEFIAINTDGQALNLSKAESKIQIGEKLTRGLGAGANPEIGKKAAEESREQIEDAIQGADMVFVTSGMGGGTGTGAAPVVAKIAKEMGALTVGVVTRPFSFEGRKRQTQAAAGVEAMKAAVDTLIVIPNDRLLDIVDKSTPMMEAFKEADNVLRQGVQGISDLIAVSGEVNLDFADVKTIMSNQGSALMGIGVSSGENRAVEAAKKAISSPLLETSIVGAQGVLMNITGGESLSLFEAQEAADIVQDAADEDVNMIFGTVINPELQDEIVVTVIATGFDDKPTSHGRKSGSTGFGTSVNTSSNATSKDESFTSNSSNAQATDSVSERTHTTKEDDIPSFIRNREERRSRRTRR
In short: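 S. aureus FtsZ (4 μM) in 50 mM MOPS pH 6.5, preincubated 10 min at 25 °C with 1% DMSO vehicle or test compound. Baseline set after adding 50 mM KCl and 10 mM MgCl2. After 10 min, 1 mM GTP added. 90° light scattering (excitation/emission 600 nm) followed for 25 min, with blank background subtracted. Rate and extent of polymerization calculated. Triplicates.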

[9] = tested on: S. aureus ATCC 43300; assay: MIC, 96-well microtiter broth dilution; assay type: cell-based; details: Staphylococcus aureus, ATCC43300|MRSA, read-out: MIC S. aureus ATCC 43300
[10] = tested on: mouse fibroblast cells (L929); assay: CCK-8 cytotoxicity assay; assay type: cell-based; details: L929, 48 h, read-out: IC50 L929
In short: as §1

[11] = target: SaFtsZ (Staphylococcus aureus, UniProt P0A031); assay: SaFtsZ binding affinity assay; parameters: species or system S. aureus
In short: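 Fluorescence titration at 25 °C in 50 mM Tris–HCl pH 7.4, 50 mM KCl, 2 mM magnesium acetate. Test compound at 3.51 or 3.68 μM titrated with SaFtsZ in 0.4 μM steps (0.4–6.4 μM), equilibrating 2 min per step. Excitation 493 nm, emission 500–700 nm, buffer-titration background subtracted. Kd obtained by nonlinear fit to an independent-site model.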

[12] = tested on: E. faecium, S. epidermidis and E. coli; assay: MIC, summary over E. faecium, S. epidermidis and E. coli; assay type: cell-based; details: read-out: MIC against E. faecium, S. epidermidis and E. coli
[13] = tested on: MRSA strains; assay: MIC, summary over MRSA strains; assay type: cell-based, S. aureus; details: Staphylococcus aureus, read-out: MIC against MRSA
[14] = target: S. aureus FtsZ (SaFtsZ) (Staphylococcus aureus, UniProt P0A031); assay: GTPase activity assay; assay type: biochemical
In short: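 Phosphate-release kit assay: S. aureus FtsZ (7.3 μM) in assay buffer with 1% DMSO vehicle or varied concentrations of test compound. Reaction started with 200 μM GTP and run 30 min at room temperature. Colour reagent added for another 30 min to stop the reaction, and inorganic phosphate read at 620 nm. Triplicates.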

[15] = tested on: S. aureus ATCC BAA-1747; assay: MIC, 96-well microtiter broth dilution; assay type: cell-based; details: Staphylococcus aureus, ATCCBAA1747|MRSA, read-out: MIC S. aureus ATCC BAA-1747
[16] = tested on: E. faecalis ATCC 29212; assay: MIC, 96-well microtiter broth dilution; assay type: cell-based; details: Enterococcus faecalis, ATCC29212, read-out: MIC E. faecalis ATCC 29212
[17] = tested on: human renal tubular epithelial cells (HK-2); assay: CCK-8 cytotoxicity assay; assay type: cell-based; details: Epithelial cell, 48 h, read-out: IC50 HK-2
In short: as §1

[18] = tested on: S. epidermidis ATCC 12228; assay: MIC, 96-well microtiter broth dilution; assay type: cell-based; details: Staphylococcus epidermidis, ATCC12228, read-out: MIC S. epidermidis ATCC 12228
[19] = tested on: Z-ring in B. subtilis; assay: Visualization of Z-ring; assay type: cell-based; details: 0.5 × MIC, 4 h
In short: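 B. subtilis carrying IPTG-inducible GFP-FtsZ plasmid grown in LB with 30 μg mL−1 chloramphenicol at 37 °C with shaking; overnight culture diluted to 1% in LB with 40 μM IPTG plus test compound at 0.5 × MIC, 4 h at 37 °C. Cells fixed, resuspended in PBS, placed on 0.1% (w/v) poly-L-lysine-coated slides; imaged by confocal microscopy, 40× oil immersion.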

[20] = tested on: S. aureus ATCC 29213; assay: In vitro drug resistance development, serial passage; assay type: cell-based
In short: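 Serial passage against S. aureus ATCC 29213: culture from the 0.5 × MIC well of the prior MIC plate diluted to 5 × 10^5 CFU mL−1 and exposed to a range of test compound concentrations. MIC read after 24 h at 37 °C. Cycle repeated 35 times. Ciprofloxacin, vancomycin and rifampin passaged in parallel.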

[21] = tested on: drug-resistant K. pneumoniae, A. baumannii, P. aeruginosa and E. cloacae
[22] = tested on: E. faecium ATCC 49624; assay: MIC, 96-well microtiter broth dilution; assay type: cell-based; details: Enterococcus faecium, ATCC49624, read-out: MIC E. faecium ATCC 49624
[23] = tested on: S. aureus ATCC BAA-41; assay: MIC, 96-well microtiter broth dilution; assay type: cell-based; details: Staphylococcus aureus, ATCCBAA41|MRSA, read-out: MIC S. aureus ATCC BAA-41

`Cc1cc(/C=C2\Sc3ccccc3N2CCCN2CCC(C)CC2)c2ccccc2[n+]1C.[I-]` [Compound 4a4, (Z)-1,2-Dimethyl-4-((3-(3-(4-methylpiperidin-1-yl)propyl)benzo[d]thiazol-2(3H)-ylidene)methyl)quinolin-1-ium iodide] showed an MIC ([1]; ATCC29213) of 1 µg/mL, an MIC ([1]; ATCC29213, read-out: MIC S. aureus ATCC 29213) of 1 µg/mL and an MIC ([1]; ATCC29213, read-out: S. aureus ATCC 29213 (MIC)) of 1 µg/mL. For the same compound, the MIC ([2]; Enterococcus faecium, ATCC700221) was 2 µg/mL, the MIC ([2]; read-out: MIC against VRE) was 2 to 16 µg/mL and the MIC [3] was 1 µg/mL. The IC50 [4] was 14.3 µg/mL, the MIC [5] was 2 µg/mL and the “Cell length of B. subtilis 168” value [6] was greater than 10 μm. For the same compound, the MIC [7] was 0.5 µg/mL, the “Effect on FtsZ polymerization at a concentration gradient” value ([8]; 0.125–0.5 μg mL^−1) was “enhance FtsZ polymerization in a dose-dependent manner” and the “Light scattering signal compared to control (FtsZ polymerization)” value ([8]; same concentration, 0.125 μg mL^−1) was “significant increase in light scattering signal”. The MIC [9] was 2 µg/mL, the IC50 [10] was 12.6 µg/mL and the Kd [11] was 125 nM. The MIC [12] was 0.5 to 2 µg/mL, the MIC [13] was 1 to 8 µg/mL and the “Effect on GTPase activity of SaFtsZ” value [14] was “did not show any effect”. It also gave an MIC [15] of 2 µg/mL, an MIC [16] of 2 µg/mL and an IC50 [17] of 26 µg/mL. The MIC [18] was 0.5 µg/mL, the “Effect on Z-ring formation (GFP-FtsZ localization)” value [19] was “promoted the mislocalization of the FtsZ protein” and the “Increase of MIC after 35 passages” value [20] was 16 fold. For the same compound, the “Antibacterial activity against drug-resistant K. pneumoniae, A. baumannii, P. aeruginosa and E. cloacae” value [21] was “moderate antibacterial activity”, the MIC [22] was 1 µg/mL and the MIC [23] was 1 µg/mL.
